Among the data in ChEMBL document CHEMBL3045525, “Synthesis and fungicidal activity of novel 2,5-disubstituted-1,3,4-oxadiazole derivatives” (2012) are Efficacy values, retold here.

In experiment [1] the test system is Cladosporium cucumerinum. The experiment is described as follows: Fungicidal activity against Cladosporium cucumerinum infected drug-pretreated cucumber two seeded leaves assessed as decrease in disease index at 500 ug/ml (acetone Rvb = 3.18 +/-0.75%). Format: functional. In outline:
(§1)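 Greenhouse cucumber assay. Fungi kept on PDA at 4 °C and cultured at 24 ± 1 °C. Plants at the two-seed-leaf stage had leaves hand-sprayed at 500 μg/mL, then were inoculated and held at 24 ± 1 °C, >80% RH. Efficacy = (CK − PT)/CK × 100, from average disease indices.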

Experiment [2] concerns Corynespora cassiicola. The experiment is described as follows: Fungicidal activity against Corynespora cassiicola infected in drug-pretreated cucumber two seeded leaves assessed as decrease in disease index at 500 ug/ml (acetone Rvb = 5.23 +/-0.88%). Type of experiment: functional. In a few lines: as §1
The test system of experiment [3] is Rhizoctonia solani. The experiment is described as follows: Fungicidal activity against Rhizoctonia solani infected drug-pretreated cucumber two seeded leaves assessed as decrease in disease index at 500 ug/ml (acetone Rvb = 2.22 +/-0.79%). Format: functional. In outline: as §1
In experiment [4] the test system is Botrytis cinerea. The experiment is described as follows: Fungicidal activity against Botryotinia fuckeliana infected in drug-pretreated cucumber two seeded leaves assessed as decrease in disease index at 500 ug/ml (acetone Rvb = 1.53 +/-0.21%). Type of experiment: functional. In outline: as §1
Experiment [5] relates to Corynespora cassiicola. The experiment is described as follows: Fungicidal activity against Corynespora cassiicola infected in drug-pretreated cucumber two seeded leaves assessed as decrease in disease index at 75% WP formulation (acetone Rvb = 5.23 +/-0.88%). Type of experiment: functional. In a few lines:
as §1

In experiment [6] the test system is Cladosporium cucumerinum. The experiment is described as follows: Fungicidal activity against Cladosporium cucumerinum infected drug-pretreated cucumber two seeded leaves assessed as decrease in disease index at 40% EC formulation (acetone Rvb = 3.18 +/-0.75%).
The test system of experiment [7] is Botrytis cinerea. The experiment is described as follows: Fungicidal activity against Botryotinia fuckeliana infected in drug-pretreated cucumber two seeded leaves assessed as decrease in disease index at 40% SC formulation (acetone Rvb = 1.53 +/-0.21%). Type of experiment: functional. In a few lines: as §1
In experiment [8] the test system is Rhizoctonia solani. The experiment is described as follows: Fungicidal activity against Rhizoctonia solani infected drug-pretreated cucumber two seeded leaves assessed as decrease in disease index at 3% AS formulation (acetone Rvb = 2.22 +/-0.79%). Type of experiment: functional. In outline:
as §1

Regarding `O=C(N/N=C/c1ccc(Cl)cc1)c1ccc(-c2ccccc2F)o1`, the Efficacy was 37.3% in the experiment with Cladosporium cucumerinum [1], -3.05% in the experiment with Corynespora cassiicola [2], -5.2% with Rhizoctonia solani [3] and 27% in the experiment on Botrytis cinerea [4].
For `O=C(N/N=C/c1ccccc1)c1ccc(-c2ccc(Cl)cc2)o1`, the Efficacy is -8.1% with Cladosporium cucumerinum [1], 50.78% in the experiment with Corynespora cassiicola [2], 10.2% in the experiment on Rhizoctonia solani [3] and 11% in the experiment with Botrytis cinerea [4].
For `O=C(N/N=C/c1ccccc1Cl)c1ccc(-c2ccc(F)cc2)o1` the same measures were -22%, 13.87%, 8% and 72%.
The corresponding values for `O=[N+]([O-])c1ccccc1-c1ccc(-c2nnc(-c3ccc(Cl)cc3)o2)o1` are 17.2%, 15.17%, 94.38% and -30.02%.
The corresponding values for `COc1ccc(-c2nnc(-c3ccc(-c4ccccc4[N+](=O)[O-])o3)o2)cc1` are 15%, 48.61%, 48.48% and 92.68%.
For the compound `CCOc1ccc(-c2nnc(-c3ccc(-c4ccccc4[N+](=O)[O-])o3)o2)cc1`, the Efficacy in the experiment with Cladosporium cucumerinum [1] worked out at 8.89%; with Corynespora cassiicola [2] it was 74.71%; with Rhizoctonia solani [3], 65.58%; with Botrytis cinerea [4], 33.75%.
For `COc1ccc(-c2nnc(-c3ccc(-c4ccc([N+](=O)[O-])cc4)o3)o2)cc1` the same measures were 12.35%, 10.59%, -3.97% and 47.83%.
For `CCOc1ccc(-c2nnc(-c3ccc(-c4ccc([N+](=O)[O-])cc4)o3)o2)cc1` the same measures were 16.48%, 25.49%, 63.47% and 77.78%.
The corresponding values for `Fc1ccc(-c2ccc(-c3nnc(-c4ccccc4Cl)o3)o2)cc1` are 7.78%, 27.94%, 25.54% and 76.52%.
Regarding `O=C(N/N=C/c1ccc(Br)cc1)c1ccc(-c2ccccc2Cl)o1`, the Efficacy came to 19.75% with Cladosporium cucumerinum [1], 28.79% in the experiment with Corynespora cassiicola [2], 57.85% in the experiment on Rhizoctonia solani [3] and 91.76% in the experiment on Botrytis cinerea [4].
On to `CC(=O)N1N=C(c2ccc(-c3ccc(Cl)cc3)o2)OC1c1ccccc1` (stereo not drawn), for which the Efficacy was 45.61% in the experiment on Cladosporium cucumerinum [1], 35.29% in the experiment on Corynespora cassiicola [2], 69.09% with Rhizoctonia solani [3] and 70.71% in the experiment on Botrytis cinerea [4].
For the compound `CC(=O)N1N=C(c2ccc(-c3ccccc3Cl)o2)OC1c1ccc(Br)cc1` (stereo not drawn), the Efficacy with Cladosporium cucumerinum [1] is on record as 16.67%; with Corynespora cassiicola [2], 32.03%; with Rhizoctonia solani [3] it was 14.3%; in the experiment on Botrytis cinerea [4] it was 23.23%.
For `CC(=O)N1N=C(c2ccc(-c3ccccc3F)o2)OC1c1ccc(Cl)cc1` (stereo not drawn) the same measures were 31.11%, 28.85%, 66.28% and 18.89%.
The corresponding values for `CC(=O)N1N=C(c2ccc(-c3ccc(F)cc3)o2)OC1c1ccccc1Cl` (stereo not drawn) are 40%, 28.72%, 31.03% and 76.28%.
The corresponding values for `CCC(=O)N1N=C(c2ccc(-c3ccccc3Cl)o2)OC1c1ccc(Br)cc1` (stereo not drawn) are 23.98%, 41.18%, 63.87% and 13.91%.
On to `CCC(=O)N1N=C(c2ccc(-c3ccc(F)cc3)o2)OC1c1ccccc1Cl` (stereo not drawn), for which the Efficacy in the experiment with Cladosporium cucumerinum [1] is listed as 31.48%; in the experiment on Corynespora cassiicola [2], 46.75%; in the experiment with Rhizoctonia solani [3], 52.33%; in the experiment with Botrytis cinerea [4], -24.9%.
As to `O=C(NNC(=O)c1ccc(-c2ccccc2Cl)o1)c1ccc(Br)cc1`, the Efficacy in the experiment with Cladosporium cucumerinum [1] worked out at 14.2%; with Corynespora cassiicola [2] it was 8.24%; with Rhizoctonia solani [3], 49.42%; in the experiment on Botrytis cinerea [4], 24.64%.
The corresponding values for `Cc1ccc(C(=O)NNC(=O)c2ccc(-c3ccc(Cl)cc3)o2)cc1` are 29.8%, 50.87%, 19.8% and 4.35%.
The corresponding values for `O=C(NNC(=O)c1ccc(-c2ccccc2[N+](=O)[O-])o1)c1ccc(Cl)cc1` are 14.44%, 66.09%, 95.56% and 79.58%.
For `COc1ccc(C(=O)NNC(=O)c2ccc(-c3ccccc3[N+](=O)[O-])o2)cc1`, the Efficacy with Cladosporium cucumerinum [1] was found to be 2.61%; in the experiment on Corynespora cassiicola [2] it was 28.35%; in the experiment on Rhizoctonia solani [3] it was 56.45%; in the experiment on Botrytis cinerea [4], 35.5%.
The corresponding values for `CCOc1ccc(C(=O)NNC(=O)c2ccc(-c3ccccc3[N+](=O)[O-])o2)cc1` are 10%, 18.82%, 78.93% and -43.27%.
For `COc1ccc(C(=O)NNC(=O)c2ccc(-c3ccc([N+](=O)[O-])cc3)o2)cc1` the same measures were 57.89%, 36.36%, 24.45% and 29.9%.
For `CCOc1ccc(C(=O)NNC(=O)c2ccc(-c3ccc([N+](=O)[O-])cc3)o2)cc1` the same measures were 28.35%, 38.24%, 71.9% and 79.13%.
Turning to `O=C(NNC(=O)c1ccccc1Cl)c1ccc(-c2ccc(F)cc2)o1`, the Efficacy in the experiment on Cladosporium cucumerinum [1] is listed as 30.32%; in the experiment on Corynespora cassiicola [2], 34.26%; with Rhizoctonia solani [3], 69.35%; with Botrytis cinerea [4] it was 89.57%.
For `Clc1ccccc1-c1ccc(-c2nnc(-c3ccc(Br)cc3)o2)o1` the same measures were 17.9%, 90.59%, -1.16% and -2.61%.
For `Cc1ccc(-c2nnc(-c3ccc(-c4ccc(Cl)cc4)o3)o2)cc1` the same measures were 5.85%, 28.24%, 24.13% and 42.38%.
Turning to `N#Cc1c(Cl)c(Cl)c(Cl)c(C#N)c1Cl` [CHLOROTHALONIL], the Efficacy with Corynespora cassiicola [5] is on record as 93.53%.
`C[Si](Cn1cncn1)(c1ccc(F)cc1)c1ccc(F)cc1` [FLUSILAZOLE]: in the experiment with Cladosporium cucumerinum [6], the Efficacy is recorded as 95.56%.
Consider `Cc1cc(C)nc(Nc2ccccc2)n1` [PYRIMETHANIL], for which the Efficacy in the experiment with Botrytis cinerea [7] was found to be 69.57%.
As for `OCC1=C[C@H](N[C@H]2C[C@H](CO)[C@@H](O[C@@H]3O[C@H](CO)[C@@H](O)[C@H](O)[C@H]3O)[C@H](O)[C@H]2O)[C@H](O)[C@@H](O)[C@@H]1O` [VALIDAMYCIN], the Efficacy with Rhizoctonia solani [8] was determined as 93.68%.
